Blank lines part the entries; values can stand above or below the compound they belong to.
Legend:
[1] = target: Melanin-concentrating hormone receptor 1 (Homo sapiens, UniProt Q99705); assay: Antagonist activity against human MCH1 receptor stably-expressed in CHO cells by Gal4/Elk1-Luc reporter assay; assay type: functional, cell-based
How it was run: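 Human MCHR1 antagonism read out in CHO cells carrying a Gal4/Elk1 luciferase reporter. IC50 values are averages of 2-3 experiments.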

[2] = Oral bioavailability in rat at 3 mg/kg, iv and 10 mg/kg, po; assay type: ADME, organism-based; conditions: in vivo
How it was run: (§1)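 Rat PK. Dosed in 20% DMSO/21% Solutol in 10 mM MSA (final concentration), n = 2. IV dose 3 mg/kg, PO dose 10 mg/kg. Plasma drug levels measured by LC-MS/MS. Half-life taken from the IV dosing.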

[3] = Half life in rat at 3 mg/kg, iv; assay type: ADME, organism-based; parameters: dose 3 mg/kg, route intravenous; conditions: in vivo; how it was run: as §1
[4] = Volume of distribution in rat at 3 mg/kg, iv and 10 mg/kg, po; assay type: ADME, organism-based; conditions: in vivo, read-out: Vss; how it was run: as §1
[5] = Total clearance in rat at 3 mg/kg, iv and 10 mg/kg, po; assay type: ADME, organism-based; conditions: in vivo; how it was run: as §1
[6] = Dissociation constant, pKa of the compound; assay type: physicochemical
[7] = tested on: Mus musculus; assay: Reduction in body weight of DIO AKR/J mouse relative to control at 1 mg/kg/day, po after 21 days; assay type: functional; parameters: scale not given: the % may be the effect or the level left
How it was run: (§2)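 Diet-induced obese AKR/J mice on a high-fat diet (58% kcal fat). Oral dosing once daily for 21 days. Weight change expressed as percentage of pretreatment body weight for each group. Vehicle group and rimonabant (CB1 inverse agonist) used as controls. Mean ± SEM.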

[8] = tested on: Mus musculus; assay: Reduction in body weight of DIO AKR/J mouse relative to control at 3 mg/kg/day, po after 21 days; assay type: functional; parameters: scale not given: the % may be the effect or the level left; how it was run: as §2
[9] = tested on: Mus musculus; assay: Reduction in body weight of DIO AKR/J mouse relative to control at 10 mg/kg/day, po after 21 days; assay type: functional; parameters: scale not given: the % may be the effect or the level left; how it was run: as §2

Chain of Melanin-concentrating hormone receptor 1 (Q99705 whole entry, the tested form may be a part): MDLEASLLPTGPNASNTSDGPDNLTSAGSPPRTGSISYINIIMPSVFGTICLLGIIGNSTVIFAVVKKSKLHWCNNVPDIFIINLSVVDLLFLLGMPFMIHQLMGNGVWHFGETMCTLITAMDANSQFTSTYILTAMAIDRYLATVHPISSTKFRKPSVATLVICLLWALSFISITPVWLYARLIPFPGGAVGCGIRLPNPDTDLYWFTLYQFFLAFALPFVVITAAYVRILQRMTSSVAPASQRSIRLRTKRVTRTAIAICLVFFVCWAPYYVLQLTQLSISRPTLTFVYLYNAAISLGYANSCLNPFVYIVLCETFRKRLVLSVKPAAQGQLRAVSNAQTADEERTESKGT

- IC50 [1]: 1410 nM
SMILES: O=C(NCCCN1CCCC1)c1ccc2cc(-n3cnc4cc(-c5ccc(Cl)cc5)sc4c3=O)ccc2c1

- IC50 [1]: 1.1 nM
SMILES: CN(C)CC1CCc2cc(-n3cnc4cc(-c5ccc(Cl)cc5)sc4c3=O)ccc2C1 (stereo not given)

- IC50 [1]: 1.3 nM
SMILES: O=c1c2sc(-c3ccc(Cl)cc3)cc2ncn1-c1ccc2c(c1)CCC(CN1CCCC1)C2 (stereo not given)

- IC50 [1]: 5 nM
SMILES: O=C(NCCN1CCCC1)c1ccc2cc(-n3cnc4cc(-c5ccc(Cl)cc5)sc4c3=O)ccc2c1

- IC50 [1]: 31.6 nM
SMILES: O=c1c2sc(-c3ccc(Cl)cc3)cc2ncn1-c1ccc2cc(CO)ccc2c1

- IC50 [1]: > 10000 nM
SMILES: O=c1c2sc(-c3ccc(Cl)cc3)cc2ncn1-c1ccc2ccccc2c1

- IC50 [1]: 1.1 nM
SMILES: Cn1c(CN2CCCC2)cc2cc(-n3cnc4cc(-c5ccc(Cl)cc5)sc4c3=O)ccc21

- IC50 [1]: 0.75 nM
SMILES: O=c1c2sc(-c3ccc(Cl)cc3)cc2ncn1-c1ccc2c(c1)CCC(CN1CCCCC1)=C2

- bioavailability [2]: 57%
- half-life [3]: 660 min
- Vd [4]: 15.7 L/kg
- clearance [5]: 21.2 mL/min/kg
- IC50 [1]: 0.87 nM
SMILES: O=c1c2sc(-c3ccc(Cl)cc3)cc2ncn1-c1ccc2c(c1)CCC(CN1CCCC1)=C2

- IC50 [1]: 38 nM
SMILES: O=c1c2sc(-c3ccc(Cl)cc3)cc2ncn1-c1ccc2sc(CN3CCOCC3)cc2c1

- bioavailability [2]: 67%
- half-life [3]: 180 min
- Vd [4]: 16 L/kg
- clearance [5]: 80 mL/min/kg
- IC50 [1]: 2.7 nM
SMILES: CN(C)CC1=Cc2ccc(-n3cnc4cc(-c5ccc(Cl)cc5)sc4c3=O)cc2CC1

Continued, compound first:

SMILES: O=c1c2sc(-c3ccc(Cl)cc3)cc2ncn1-c1ccc2c(c1)CCC(CN1CCCCC1)C2 (stereo not given)
- IC50 [1]: 3.1 nM

SMILES: O=c1c2sc(-c3ccc(Cl)cc3)cc2ncn1-c1ccc2cc(CN3CCCCC3)ccc2c1
- IC50 [1]: 0.39 nM

SMILES: CN(C)Cc1cc2cc(-n3cnc4cc(-c5ccc(Cl)cc5)sc4c3=O)ccc2s1
- IC50 [1]: 1.3 nM

SMILES: O=C(c1ccc2cc(-n3cnc4cc(-c5ccc(Cl)cc5)sc4c3=O)ccc2c1)N1CCCC1
- IC50 [1]: > 10000 nM

SMILES: O=c1c2sc(-c3ccc(Cl)cc3)cc2ncn1-c1ccc2oc(CN3CCCC3)cc2c1
- bioavailability [2]: 21%
- half-life [3]: 96 min
- Vd [4]: 8.5 L/kg
- clearance [5]: 115 mL/min/kg
- IC50 [1]: 1.1 nM

SMILES: O=c1c2sc(-c3ccc(Cl)cc3)cc2ncn1-c1ccc2sc(CN3CCC(c4ccccc4)CC3)cc2c1
- pKa [6]: 7.91
- bioavailability [2]: 27.9%
- half-life [3]: 354 min
- Vd [4]: 0.6 L/kg
- clearance [5]: 2.9 mL/min/kg
- IC50 [1]: 5.7 nM

SMILES: COC[C@H]1CCCN1Cc1cc2cc(-n3cnc4cc(-c5ccc(Cl)cc5)sc4c3=O)ccc2n1C
- IC50 [1]: 1.4 nM

SMILES: O=c1c2sc(-c3ccc(Cl)cc3)cc2ncn1-c1ccc2sc(CN3CC[C@@H](O)C3)cc2c1
- bioavailability [2]: 36.1%
- half-life [3]: 126 min
- Vd [4]: 3.6 L/kg
- clearance [5]: 30.8 mL/min/kg
- IC50 [1]: 2.5 nM

SMILES: O=c1c2sc(-c3ccc(Cl)cc3)cc2ncn1-c1ccc2sc(CN3CCCC3)cc2c1
- IC50 [1]: 0.91 nM

SMILES: COC[C@H]1CCCN1Cc1cc2cc(-n3cnc4cc(-c5ccc(Cl)cc5)sc4c3=O)ccc2o1
- IC50 [1]: 9.5 nM

SMILES: O=c1c2sc(-c3ccc(Cl)cc3)cc2ncn1-c1ccc2sc(CN3CCN(c4ccccc4)CC3)cc2c1
- IC50 [1]: 29 nM

SMILES: O=C(O)c1ccc2cc(-n3cnc4cc(-c5ccc(Cl)cc5)sc4c3=O)ccc2c1
- IC50 [1]: > 10000 nM

SMILES: CN1CCN(Cc2cc3cc(-n4cnc5cc(-c6ccc(Cl)cc6)sc5c4=O)ccc3s2)CC1
- bioavailability [2]: 66%
- half-life [3]: 546 min
- Vd [4]: 20.4 L/kg
- clearance [5]: 39 mL/min/kg
- Activity [7]: 1.1%
- Activity [8]: 3.2%
- Activity [9]: 11.8%
- IC50 [1]: 5.7 nM

SMILES: O=c1c2sc(-c3ccc(Cl)cc3)cc2ncn1-c1ccc2sc(CN3CCCCC3)cc2c1
- pKa [6]: 8.29
- IC50 [1]: 2 nM

SMILES: Cc1c(C(=O)NN2CCCCC2)nn(-c2ccc(Cl)cc2Cl)c1-c1ccc(Cl)cc1 [RIMONABANT]
- Activity [9]: 8.4%

From ChEMBL document CHEMBL1137353, “6-(4-chlorophenyl)-3-substituted-thieno[3,2-d]pyrimidin-4(3H)-one-based melanin-concentrating hormone receptor 1 antagonist” (J Med Chem, 2006)
